Consider four compounds from ChEMBL document CHEMBL1156002, “Synthesis, Raman, FT-IR, NMR spectroscopic characterization, antimicrobial activity, cytotoxicity and DNA binding of new mixed aza-oxo-thia macrocyclic compounds” (2009).

Values after ≈ are worked out from the molar mass of the structure shown. Active and inactive are the calls of the source. The calls are words filed in the database; no cut-off is given here. Bounds are passed on as bounds.

In test [1] the test system is Micrococcus luteus. Nature of the test: Antibacterial activity against Micrococcus luteus La 2971 after 24 hrs by agar disk diffusion assay. It counts as functional. The gist of the method:
(§1)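 Disk diffusion with sterile 6 mm discs loaded with DMSO solutions of the test agents and placed on inoculated agar. Bacteria were pre-grown in Nutrient Broth at 30 °C for 24 h, and plates were incubated at 35 °C for 24 h. Each plate carried a reference antibiotic disc matched to the organism, and a DMSO-only solvent control was run.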

Test [2] can be described thus: Cytotoxicity against human 23132/87 cells assessed as cell viability at 1 uM after 48 hrs by MTT assay. It counts as functional. To be noted: 23132-87, 48 h, read-out: Activity. In a few lines:
(§2)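 Cells were seeded at 3.10³–5.10³ per well in RPMI 1640 with 10% FBS, 4 mM L-glutamine and penicillin/streptomycin, then held 24 h at 37 °C under 5% CO₂. Ligands (DMSO, final 0.5% v/v) were added at 0.1–100 for 24 or 48 h. MTT was added for 4 h and dissolved in 50% DMF/5% SDS. A570 was read, and cytotoxicity was calculated as 100×(OD treated/OD untreated).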
For orientation: Formazan colour is commonly taken as a measure of viable cells.

For test [3], the system named is Hanseniaspora guilliermondii. Nature of the test: Antifungal activity against Hanseniaspora guilliermondii DSM 3432 after 24 hrs by broth micro dilution method. It counts as functional. To be noted: DSM 3432, 24 h. The gist of the method: (§3)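 Broth microdilution was run in cation-adjusted Mueller Hinton Broth. Compounds were dissolved in DMSO at 2 mg mL^-1 and serially diluted two-fold. Yeast precultures were grown in Malt Extract Broth for 48 h. The final inoculum was about 10⁶ cfu mL^-1, and plates were incubated at 37 °C for 24 h. The MIC was read from this series.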

The subject of test [4] is Mycolicibacterium smegmatis. Nature of the test: Antibacterial activity against Mycobacterium smegmatis CCM 2067 after 24 hrs by agar disk diffusion assay. It counts as functional. The gist of the method: as §1
In general terms: Agar diffusion results depend on both activity and mobility in agar.

The subject of test [5] is 23132-87. Nature of the test: Induction of apoptosis in human 23132/87 cells assessed as DNA fragmentation at 100 uM after 24 hrs by DNA fragmentation assay. It counts as functional, cell-based. In a few lines:
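10 × 10⁴ cells were seeded in 6-well plates and treated with ligand for 24 h. Cells were then collected and washed in PBS, and DNA was extracted with a kit. Extracts were run on 1.5% agarose alongside a 100 bp marker, an untreated control and DMSO-treated controls, and ladders were visualized under UV.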

The test system of test [6] is Listeria monocytogenes. Nature of the test: Antibacterial activity against Listeria monocytogenes ATCC 15313 after 24 hrs by broth micro dilution method. To be noted: ATCC 15313, 24 h. It counts as functional.
The test system of test [7] is Klebsiella pneumoniae. Nature of the test: Antibacterial activity against Klebsiella pneumoniae UC57 after 24 hrs by agar disk diffusion assay. It counts as functional. In a few lines:
as §1

The test system of test [8] is A549. In words: Cytotoxicity against human A549 cells assessed as cell viability at 100 uM after 24 hrs by MTT assay. It counts as functional. To be noted: A549, 24 h, read-out: Activity. In a few lines:
as §2

In test [9] the test system is Candida albicans. Nature of the test: Antifungal activity against Candida albicans ATCC 10231 after 24 hrs by broth micro dilution method. As to conditions: ATCC 10231, 24 h. It counts as functional. The gist of the method:
as §3

The nature of test [10]: Cytotoxicity against human 23132/87 cells assessed as cell viability at 10 uM after 48 hrs by MTT assay. It counts as functional. To be noted: 23132-87, 48 h, read-out: Activity. The gist of the method:
as §2

Test [11] deals with Klebsiella pneumoniae. Nature of the test: Antibacterial activity against Klebsiella pneumoniae UC57 after 24 hrs by broth micro dilution method. It counts as functional. To be noted: UC57, 24 h.
A short description of test [12]: Cytotoxicity against human 23132/87 cells assessed as cell viability at 1 uM after 24 hrs by MTT assay. It counts as functional. As to conditions: 23132-87, 24 h, read-out: Activity. In a few lines:
as §2

In test [13] the test system is Escherichia coli. Nature of the test: Antibacterial activity against Escherichia coli ATCC 11230 after 24 hrs by agar disk diffusion assay. It counts as functional. The gist of the method: as §1
Test [14] relates to Kluyveromyces marxianus. Nature of the test: Antifungal activity against Kluyveromyces fragilis NRRL 2415 after 24 hrs by broth micro dilution method. It counts as functional. As to conditions: NRRL 2415, 24 h. In a few lines: as §3
The test system of test [15] is Kluyveromyces marxianus. Nature of the test: Antifungal activity against Kluyveromyces fragilis NRRL 2415 after 72 hrs by agar disk diffusion assay. It counts as functional. The gist of the method:
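Sterile 6 mm paper discs were loaded with ligand solution freshly prepared in DMSO and placed on inoculated agar. The inoculum came from broth cultures: bacteria in Nutrient Broth at 30 °C for 24 h, yeasts in Malt Extract Broth for 48 h. Plates were incubated at 35 °C for 24 h (bacteria) or 25 °C for 72 h (yeasts). A DMSO solvent control and a reference antibiotic disc were included on each plate.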

Test [16] can be described thus: Cytotoxicity against human 23132/87 cells assessed as cell viability at 0.1 uM after 24 hrs by MTT assay. It counts as functional. As to conditions: 23132-87, 24 h, read-out: Activity. In a few lines: as §2

Regarding `O=C1CSCC(=O)Nc2nc(nc(-c3ccccc3)n2)NC(=O)CSCC(=O)Nc2nc(nc(-c3ccccc3)n2)N1`, the “inhibition zone (IZ)” value is given as 14 mm in test [1]; 10 mm in test [4]; 13 mm in test [7]; 10 mm in test [13]; 15 mm in test [15]. Moreover, the viability at 1 µM in [2] and in test [12] was above 86% in each case. The MIC (commonly the lowest concentration that inhibits growth of the organism) in test [3] came out at 1.56 µg/mL (≈ 2.59 µM); in test [6], 25 µg/mL (≈ 41.5 µM); in test [9], 6.25 µg/mL (≈ 10.4 µM); in test [11], 12.5 µg/mL (≈ 20.7 µM); in test [14], 6.25 µg/mL (≈ 10.4 µM). For the same compound, the outcome in [5] was inactive. Further, in [8], the viability at 100 µM was above 86%. Also, the viability at 10 µM in [10] is above 86%. In addition, the viability at 0.1 µM in [16] was above 86%.
In the case of `O=C1CSSCC(=O)Nc2nc(nc(-c3ccccc3)n2)NC(=O)CSSCC(=O)Nc2nc(nc(-c3ccccc3)n2)N1`, the “inhibition zone (IZ)” value turned out to be 18 mm in [1]; 10 mm in test [4]; 15 mm in [7]; 10 mm in test [13]; 19 mm in test [15]. The viability at 1 µM in test [2] and in test [12] was above 86% in each case. The MIC in test [3] amounted to 1.56 µg/mL (≈ 2.34 µM); in [6], 25 µg/mL (≈ 37.5 µM); in [9], 3.12 µg/mL (≈ 4.69 µM); in [11], 6.25 µg/mL (≈ 9.37 µM); in test [14], 1.56 µg/mL (≈ 2.34 µM). Also, the outcome in [5] was inactive. Moreover, the viability at 100 µM in [8] is above 86%. In addition, in test [10], the viability at 10 µM was above 86%. For the same compound, in test [16], the viability at 0.1 µM was above 86%.
In the case of `O=C1CCSCCC(=O)Nc2nc(nc(-c3ccccc3)n2)NC(=O)CCSCCC(=O)Nc2nc(nc(-c3ccccc3)n2)N1`, the “inhibition zone (IZ)” value in test [1] is listed as 12 mm; in [4], 9 mm; in test [7], 13 mm; in [13], 10 mm; in test [15] it was 16 mm. Further, the viability at 1 µM in [2] and in test [12] was above 86% throughout. Moreover, the MIC in [3] is 1.56 µg/mL (≈ 2.37 µM); in test [6], 25 µg/mL (≈ 37.9 µM); in [9] it was 3.12 µg/mL (≈ 4.74 µM); in test [11], 12.5 µg/mL (≈ 19 µM); in test [14] it was 6.25 µg/mL (≈ 9.49 µM). In addition, in [5], the outcome was inactive. For the same compound, the viability at 100 µM in [8] is above 86%. Further, the viability at 10 µM in test [10] is above 86%. Moreover, the viability at 0.1 µM in test [16] is above 86%.
`O=C1CCSSCCC(=O)Nc2nc(nc(-c3ccccc3)n2)NC(=O)CCSSCCC(=O)Nc2nc(nc(-c3ccccc3)n2)N1`: the “inhibition zone (IZ)” value in test [1] was 17 mm; in [4], 11 mm; in test [7], 16 mm; in test [13], 10 mm; in [15] it was 21 mm. Also, the viability at 1 µM in [2] and in test [12] was above 86% each time. The MIC was 1.56 µg/mL (≈ 2.16 µM) in [3]; 25 µg/mL (≈ 34.6 µM) in test [6]; 3.12 µg/mL (≈ 4.32 µM) in test [9]; 6.25 µg/mL (≈ 8.65 µM) in test [11]; 1.56 µg/mL (≈ 2.16 µM) in test [14]. The outcome in test [5] was inactive. In addition, the viability at 100 µM in test [8] is above 86%. Moreover, the viability at 10 µM in test [10] was above 86%. Also, the viability at 0.1 µM in test [16] was above 86%.
